High-throughput results from PubChem.
The list is not random: actives were taken first. Their share in the collection is about 3.8%.
hERG rescue: compounds protecting human hERG from proarrhythmic drug block; Q12809; CHO-hERG, FluxOR thallium flux, dofetilide IC70 present; activation (rescue from dofetilide block), less the hit threshold, % at 10 µM; actives 0.51% (n = 310,000); AID 1511;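 active means activation above the mean of controls blocked by dofetilide plus 5 SD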;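 further: thallium influx through hERG after potassium depolarization seen as dye fluorescence rise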
KCNK3 inh: human KCNK3 channel inhibition, primary screen; O14649; CHO-KCNK3 thallium flux, FluxOR fluorescence; stronger effect = lower value; B-score at 10 µM; actives 0.84% (n = 340,000);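 active means B-score under library mean minus 4 SD, starting fluorescence ratio at most library mean plus 5 SD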;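 further: more negative B-score means stronger inhibition of thallium flux through KCNK3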
Target sequence (O14649 whole entry, looked up): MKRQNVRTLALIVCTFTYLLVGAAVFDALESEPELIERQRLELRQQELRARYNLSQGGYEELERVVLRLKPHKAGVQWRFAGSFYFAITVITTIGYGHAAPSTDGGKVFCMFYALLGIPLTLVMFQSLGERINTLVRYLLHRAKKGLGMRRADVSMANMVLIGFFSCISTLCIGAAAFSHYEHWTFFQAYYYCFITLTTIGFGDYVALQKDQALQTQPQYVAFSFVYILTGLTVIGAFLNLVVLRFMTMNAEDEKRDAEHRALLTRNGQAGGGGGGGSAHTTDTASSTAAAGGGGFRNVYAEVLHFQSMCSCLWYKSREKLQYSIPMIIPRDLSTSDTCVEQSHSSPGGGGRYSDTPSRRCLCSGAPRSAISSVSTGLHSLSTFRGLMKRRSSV
Kir21 inh: Kir2.1 (mouse) channel inhibition. P35561. HEK293-Kir2.1, FluxOR thallium flux fluorescence; stronger effect = lower value. B-score at 10 µM. actives 0.85% (n = 310,000);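 active means fluorescence ratio B-score at or below minus 3 SD of library scores, with starting-brightness B-score within 2 SD, cut at about -4.2 in these data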;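 further: channel flux triggered by added potassium and thallium sulfate stimulus; B-score of peak minus minimum fluorescence over baseline after thallium stimulus; more negative B-score means stronger Kir2.1 block with less thallium influx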
KCNK9 block: inhibitors of human KCNK9 two-pore domain potassium channel; HEK293 KCNK9, FluxOR thallium flux fluorescence; stronger effect = lower value; AID 488922; B-score at 10 µM; actives 1.2% (n = 310,000);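 active means ratio B-score over 3 SD below the library mean, with starting fluorescence within 5 SD of its mean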;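 further: negative B-score means less thallium flux so channel inhibition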
KCNQ1 block: inhibitors of human KCNQ1 potassium channel. B-score at 10 µM. AID 2642. CHO-K1 KCNQ1, FluxOR thallium flux fluorescence; stronger effect = higher value. actives 1.3% (n = 310,000);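 active means compounds whose thallium flux B-score, printed positive for inhibition, exceeds three library SD while starting fluorescence stays within three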;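 further: channel opened by potassium depolarization with thallium stimulus after 20 min compound exposure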
KCNQ1 pot: potentiates or activates the human KCNQ1 potassium channel | actives 0.35% (n = 310,000) | B-score at 10 µM | P51787 | CHO-K1 KCNQ1, thallium flux FluxOR fluorescence; stronger effect = higher value;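 active means fluorescence ratio B-score, a plate-corrected score, at least three library SD, with initial intensity B-score within 5 SD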
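Medium – assay buffer, equal DMSO in all wells · Material – CHO-K1 cell line with stable KCNQ1 potassium channel expression · Signal – kinetic FluxOR thallium fluorescence, 10-s 1-Hz baseline, 110-s post-stimulus read · Compound – single concentration per compound, DMSO matched to controls · Schedule – 37 °C overnight plating, 90-min dark dye load, 20-min compound pretreatment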
Active calls of the source: *; i = inactive; . = no result shown.

SMILES | hERG rescue | KCNK3 inh | Kir21 inh | KCNK9 block | KCNQ1 block | KCNQ1 pot
CCOC(=S)NC(=O)c1sc2ccccc2c1Cl | 22* | i | 3.8 | i | i | 96*
O=C(Cc1ccccc1)Nc1ccccc1N1CCN(c2ccccc2)CC1 | -10 | -8.7* | -0.12 | i | i | i
Cc1ccc(C(C#N)c2ccc3c(C(F)(F)F)cc(C(F)(F)F)nc3n2)cc1 (centres undefined) | 10* | i | 0.57 | i | i | 43*
CCn1c(CNc2ccc(F)cc2)nnc1SCC(=O)OC1CCCCC1 | -3 | i | -4.5* | i | i | i
Cc1ccc2nc(-c3ccncc3)cc(-c3ccccc3)c2c1 | -11 | i | 0.43 | i | i | i
N#Cc1c2c(c(NCCN3CCOCC3)n3c1nc1ccccc13)CCCC2 | -12 | -8.9* | -1 | i | i | i
CCc1ccc2[nH]c(C(=O)Nc3ccc(F)cc3Br)cc2c1 | -2 | i | 0.8 | i | i | 8*
O=C(/C=C/c1ccc([N+](=O)[O-])cc1)NCCOc1ccc(F)cc1 | 5.5* | i | 0 | i | i | i
COc1ccccc1CCC(=O)OCC(=O)NC1CCCC1 | -11 | i | -1.2 | i | i | i
Cc1ccccc1OCC(O)CNC1CCC(NCC(O)COc2ccccc2C)CC1 (centres undefined) | -2 | i | -5.5* | i | i | i
c1ccc2c(c1)oc1c(Nc3ccc(CN4CCOCC4)cc3)ncnc12 | -15 | i | -5* | i | i | i
O=C(c1ccc(Cl)c(S(=O)(=O)N2CCOCC2)c1)N1CCCCCC1 | -9 | i | 0.74 | i | i | i
CS(=O)(=O)N(CC(=O)NC1CCCC1)C1CCCCC1 | 6.5* | i | -0.31 | i | i | i
O=C1NC2(CCCCC2)C(=O)N1c1cccc(Cl)c1 | -9 | i | -0.06 | i | i | i
CCN(CC)c1ncnc2scc(C3COc4ccccc4O3)c12 (centres undefined) | -10 | i | -1.8 | -7.6* | i | i
Cc1nnc(N/N=C/c2cc([N+](=O)[O-])c(N3CCC(C)CC3)cc2N2CCC(C)CC2)n1N | -14 | i | 0.69 | i | 10* | i
O=C(OCn1nnc2ccccc2c1=O)c1ccc(N2CCOCC2)c([N+](=O)[O-])c1 | -3 | i | 2.4 | i | i | i
O=C(NCC(c1ccco1)N1CCc2ccccc2C1)c1cccc(F)c1 (centres undefined) | -13 | i | -1.9 | i | i | i
Cc1csc(NC(=O)C(C)Oc2ccc(Br)cc2)n1 (centres undefined) | -20 | i | -5* | i | i | i
O=S(=O)(Nc1ccc(S(=O)(=O)N2CCOCC2)cc1)c1ccc(Br)cc1 | -4 | i | -0.72 | i | i | i
OC(CNC1CCCCCC1)COc1cccc2ccccc12 (centres undefined) | -12 | i | -4.9* | i | i | i
Cc1cc(SCC(N)=O)nc(SCC(=O)c2ccccc2)n1 | 2 | i | 0.01 | i | i | i
O=C(N/N=C/c1ccc([N+](=O)[O-])o1)c1cn(-c2ccccc2)nc1-c1ccc(Cl)cc1 | 8.3* | i | 1.2 | i | i | i
Fc1ccc(NC(=S)Nc2nccs2)cc1 | 10* | i | 1.3 | i | i | i
CCCCCCc1cc2cc(-c3nnc(-c4ccccc4O)o3)c(=O)oc2cc1O | 4 | i | -1.9 | i | i | i
NC(=O)NCc1cccs1 | -4 | i | -0.17 | i | i | i
CNc1nc(NN)nc(Nc2ccccc2)n1 | -11 | i | -1 | i | i | i
